In ChEMBL document CHEMBL4028826, “Virtual screen to NMR (VS2NMR): Discovery of fragment hits for the CBP bromodomain” (Bioorg Med Chem Lett, 2017):

How the values were obtained:
CREB-binding protein [1] = biological target: T1, CREB-binding protein (Homo sapiens, UniProt Q92793); test: Residual binding of human CBP expressed in Escherichia coli to histone H4 tetraacetylated peptide at 0.5 mM by Alphascreen assay relative to control
Target sequence in this assay (Q92793 2-2442 limits assumed): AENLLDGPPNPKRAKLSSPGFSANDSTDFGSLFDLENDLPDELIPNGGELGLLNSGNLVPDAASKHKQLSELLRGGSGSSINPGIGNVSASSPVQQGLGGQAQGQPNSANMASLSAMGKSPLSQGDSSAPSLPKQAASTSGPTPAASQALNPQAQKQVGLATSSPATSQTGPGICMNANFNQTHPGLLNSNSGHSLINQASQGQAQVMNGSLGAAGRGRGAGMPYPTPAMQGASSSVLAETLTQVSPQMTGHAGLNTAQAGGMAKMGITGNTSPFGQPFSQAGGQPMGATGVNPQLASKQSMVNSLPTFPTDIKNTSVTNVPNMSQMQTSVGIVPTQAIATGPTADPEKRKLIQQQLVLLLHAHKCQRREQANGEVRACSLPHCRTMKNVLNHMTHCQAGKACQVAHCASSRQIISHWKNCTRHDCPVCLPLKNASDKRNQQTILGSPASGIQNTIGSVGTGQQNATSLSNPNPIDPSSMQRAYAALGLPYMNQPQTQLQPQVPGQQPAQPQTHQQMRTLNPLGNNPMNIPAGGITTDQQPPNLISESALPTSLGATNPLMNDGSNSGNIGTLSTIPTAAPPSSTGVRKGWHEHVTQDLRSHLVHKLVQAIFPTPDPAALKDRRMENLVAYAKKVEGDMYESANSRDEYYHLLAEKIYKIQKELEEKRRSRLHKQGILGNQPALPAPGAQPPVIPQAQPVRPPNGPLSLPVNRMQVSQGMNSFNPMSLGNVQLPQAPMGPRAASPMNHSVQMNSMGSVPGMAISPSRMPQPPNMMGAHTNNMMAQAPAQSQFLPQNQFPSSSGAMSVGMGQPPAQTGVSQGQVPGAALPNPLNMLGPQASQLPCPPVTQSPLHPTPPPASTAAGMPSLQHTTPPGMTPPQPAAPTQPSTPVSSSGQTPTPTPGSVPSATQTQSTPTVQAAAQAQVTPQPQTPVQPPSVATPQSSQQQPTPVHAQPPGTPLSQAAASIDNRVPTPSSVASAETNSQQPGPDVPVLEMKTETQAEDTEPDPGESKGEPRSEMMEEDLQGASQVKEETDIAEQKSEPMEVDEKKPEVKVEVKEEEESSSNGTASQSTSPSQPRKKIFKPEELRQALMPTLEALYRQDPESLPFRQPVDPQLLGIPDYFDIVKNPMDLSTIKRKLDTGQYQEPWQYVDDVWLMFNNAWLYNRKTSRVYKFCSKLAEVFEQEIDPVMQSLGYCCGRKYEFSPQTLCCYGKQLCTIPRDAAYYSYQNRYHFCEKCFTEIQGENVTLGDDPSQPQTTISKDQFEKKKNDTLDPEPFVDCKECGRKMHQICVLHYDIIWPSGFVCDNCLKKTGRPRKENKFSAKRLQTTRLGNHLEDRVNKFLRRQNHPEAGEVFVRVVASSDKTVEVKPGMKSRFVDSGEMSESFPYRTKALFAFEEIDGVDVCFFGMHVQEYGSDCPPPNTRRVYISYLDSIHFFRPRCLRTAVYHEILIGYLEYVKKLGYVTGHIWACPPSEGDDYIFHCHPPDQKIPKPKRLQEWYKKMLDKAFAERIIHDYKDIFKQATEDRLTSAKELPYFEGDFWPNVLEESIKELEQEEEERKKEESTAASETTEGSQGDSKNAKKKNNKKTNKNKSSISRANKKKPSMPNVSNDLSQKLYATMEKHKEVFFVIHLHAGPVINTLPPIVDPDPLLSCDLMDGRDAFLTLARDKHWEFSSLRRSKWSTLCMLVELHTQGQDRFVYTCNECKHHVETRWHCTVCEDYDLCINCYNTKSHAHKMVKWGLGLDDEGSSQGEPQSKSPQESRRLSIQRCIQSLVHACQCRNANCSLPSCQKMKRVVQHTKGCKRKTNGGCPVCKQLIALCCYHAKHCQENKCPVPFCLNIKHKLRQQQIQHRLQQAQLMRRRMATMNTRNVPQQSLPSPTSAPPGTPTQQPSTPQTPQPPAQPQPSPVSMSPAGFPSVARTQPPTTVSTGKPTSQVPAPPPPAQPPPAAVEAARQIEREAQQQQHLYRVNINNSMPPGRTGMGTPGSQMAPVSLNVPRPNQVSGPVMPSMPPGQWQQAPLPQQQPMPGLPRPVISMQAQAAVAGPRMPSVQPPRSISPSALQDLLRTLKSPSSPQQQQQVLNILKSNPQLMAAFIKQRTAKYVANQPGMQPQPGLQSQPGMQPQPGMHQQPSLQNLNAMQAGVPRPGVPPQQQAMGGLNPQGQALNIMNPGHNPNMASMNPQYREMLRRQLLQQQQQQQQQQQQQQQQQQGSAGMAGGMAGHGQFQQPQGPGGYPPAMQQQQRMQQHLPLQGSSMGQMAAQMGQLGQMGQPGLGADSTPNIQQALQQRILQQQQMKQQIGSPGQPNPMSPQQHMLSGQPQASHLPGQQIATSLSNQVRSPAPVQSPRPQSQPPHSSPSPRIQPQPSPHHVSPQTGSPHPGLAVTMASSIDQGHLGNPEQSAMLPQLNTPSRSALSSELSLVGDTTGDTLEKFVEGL

CREB-binding protein [2] = biological target: T1, CREB-binding protein; test: Binding affinity to CBP (unknown origin) assessed as change in melting temperature at 1 mM by differential scanning fluorimetric method
How it was run: (§1)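 Differential scanning fluorimetry with bromodomain at 2 μM and ligand at 1 mM. The reported shift in melting temperature is the median of at least nine measurements for each ligand/bromodomain pair.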
Target sequence in this assay (Q92793 2-2442 limits assumed): as above

[3] = biological target: Histone acetyltransferase p300 (Homo sapiens) (UniProt Q09472); test: Binding affinity to EP300 (unknown origin) assessed as change in melting temperature at 1 mM by differential scanning fluorimetric method
How it was run: as §1

CREB-binding protein [4] = biological target: T1, CREB-binding protein; test: Inhibition of histone H4 tetraacetylated peptide binding to human CBP by Alphascreen assay
How it was run: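 AlphaScreen competition with a tetra-acetylated 21-mer histone H4 peptide as the competitor for the CBP bromodomain. IC50 was obtained by curve fitting of 10-point dose responses.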
Target sequence in this assay (Q92793 whole entry): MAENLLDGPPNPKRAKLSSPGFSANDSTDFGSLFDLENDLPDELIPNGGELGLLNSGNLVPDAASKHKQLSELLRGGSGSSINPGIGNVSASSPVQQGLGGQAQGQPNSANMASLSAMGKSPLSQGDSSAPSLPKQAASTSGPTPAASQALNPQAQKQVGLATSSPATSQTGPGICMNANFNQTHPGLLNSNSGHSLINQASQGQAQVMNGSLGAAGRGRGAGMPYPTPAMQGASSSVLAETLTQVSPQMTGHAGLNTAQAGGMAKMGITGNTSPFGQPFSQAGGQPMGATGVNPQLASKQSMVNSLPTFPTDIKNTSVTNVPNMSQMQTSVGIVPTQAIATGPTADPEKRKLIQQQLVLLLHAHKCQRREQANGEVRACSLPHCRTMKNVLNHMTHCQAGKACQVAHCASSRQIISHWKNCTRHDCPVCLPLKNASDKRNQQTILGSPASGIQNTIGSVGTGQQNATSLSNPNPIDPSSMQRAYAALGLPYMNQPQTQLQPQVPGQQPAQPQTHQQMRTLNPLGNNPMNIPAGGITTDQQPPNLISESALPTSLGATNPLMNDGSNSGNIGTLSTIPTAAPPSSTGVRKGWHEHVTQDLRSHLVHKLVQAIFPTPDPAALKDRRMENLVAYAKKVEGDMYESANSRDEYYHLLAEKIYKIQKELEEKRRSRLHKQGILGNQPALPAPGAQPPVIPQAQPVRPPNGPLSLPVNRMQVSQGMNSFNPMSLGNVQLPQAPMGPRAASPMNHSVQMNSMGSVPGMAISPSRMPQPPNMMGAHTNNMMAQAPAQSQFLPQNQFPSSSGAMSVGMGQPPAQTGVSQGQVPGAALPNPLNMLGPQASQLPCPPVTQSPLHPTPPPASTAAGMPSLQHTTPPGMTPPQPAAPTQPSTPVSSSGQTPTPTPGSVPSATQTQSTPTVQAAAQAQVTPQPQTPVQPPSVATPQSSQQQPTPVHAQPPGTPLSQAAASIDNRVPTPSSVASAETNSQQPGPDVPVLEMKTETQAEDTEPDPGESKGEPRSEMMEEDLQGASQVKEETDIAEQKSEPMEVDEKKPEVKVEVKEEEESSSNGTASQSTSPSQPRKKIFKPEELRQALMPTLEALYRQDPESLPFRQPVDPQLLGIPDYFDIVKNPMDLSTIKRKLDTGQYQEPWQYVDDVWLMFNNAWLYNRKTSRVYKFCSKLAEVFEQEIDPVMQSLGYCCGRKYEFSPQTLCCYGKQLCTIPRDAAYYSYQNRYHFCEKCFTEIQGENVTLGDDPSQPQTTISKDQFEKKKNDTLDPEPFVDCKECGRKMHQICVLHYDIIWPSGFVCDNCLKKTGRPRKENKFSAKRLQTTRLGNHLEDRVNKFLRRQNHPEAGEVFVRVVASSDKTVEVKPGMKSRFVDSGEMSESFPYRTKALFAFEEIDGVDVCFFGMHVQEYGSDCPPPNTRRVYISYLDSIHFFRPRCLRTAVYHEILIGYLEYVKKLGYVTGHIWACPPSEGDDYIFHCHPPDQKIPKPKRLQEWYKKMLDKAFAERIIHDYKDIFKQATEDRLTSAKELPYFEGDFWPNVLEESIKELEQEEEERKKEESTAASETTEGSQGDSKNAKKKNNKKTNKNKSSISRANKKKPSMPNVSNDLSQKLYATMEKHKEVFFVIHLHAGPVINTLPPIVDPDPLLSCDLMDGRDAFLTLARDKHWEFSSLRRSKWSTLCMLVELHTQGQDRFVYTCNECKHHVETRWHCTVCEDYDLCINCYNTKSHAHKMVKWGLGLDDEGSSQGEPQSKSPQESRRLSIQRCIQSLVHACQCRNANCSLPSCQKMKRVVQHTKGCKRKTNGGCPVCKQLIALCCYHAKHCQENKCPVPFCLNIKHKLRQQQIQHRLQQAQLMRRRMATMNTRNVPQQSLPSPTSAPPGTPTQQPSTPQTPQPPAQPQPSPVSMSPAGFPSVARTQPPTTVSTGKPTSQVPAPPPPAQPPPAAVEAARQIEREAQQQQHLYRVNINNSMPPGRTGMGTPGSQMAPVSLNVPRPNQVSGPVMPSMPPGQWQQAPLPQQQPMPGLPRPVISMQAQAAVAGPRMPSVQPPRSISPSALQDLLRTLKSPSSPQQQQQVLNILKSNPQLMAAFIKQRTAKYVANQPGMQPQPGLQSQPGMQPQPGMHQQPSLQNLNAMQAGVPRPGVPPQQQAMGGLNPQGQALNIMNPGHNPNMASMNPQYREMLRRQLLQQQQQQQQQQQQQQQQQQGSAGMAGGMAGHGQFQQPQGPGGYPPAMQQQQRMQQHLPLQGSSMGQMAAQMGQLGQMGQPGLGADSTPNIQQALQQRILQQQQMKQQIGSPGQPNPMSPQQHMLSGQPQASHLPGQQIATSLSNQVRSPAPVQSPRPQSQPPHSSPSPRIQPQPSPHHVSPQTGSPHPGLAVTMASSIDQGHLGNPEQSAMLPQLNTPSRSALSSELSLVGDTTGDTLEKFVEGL

CREB-binding protein [5] = biological target: T1, CREB-binding protein; test: Binding affinity to partial length human DNA-tagged CBP (R1081 to G1197 residues) expressed in bacterial expression system by qPCR analysis
How it was run: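 Competition-binding assay using DNA-tagged CBP bromodomain against an undisclosed proprietary ligand, with quantitative PCR read-out. KD was obtained by curve fitting of 12-point dose responses run in duplicate.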
Target sequence in this assay (Q92793 whole entry): as above

| residual activity (CREB-binding protein [1]) [%] | SMILES | other results |
| --- | --- | --- |
| 92 | Cc1nnsc1Sc1ccccn1 | – |
| 34 | COC(=O)c1ccc2[nH]c(=O)oc2c1 | ΔTm (CREB-binding protein [2]): 2.3 °C; ΔTm [3]: 1.4 °C; IC50 (CREB-binding protein [4]): 455 µM; Kd (CREB-binding protein [5]): 85 µM |
| 85 | CCc1nnc2cccc(Cl)n12 | – |
| 56 | COC(=O)N1CCC(C(=O)O)CC1 | – |
| 48 | COc1ccc(-c2c[nH]nc2N)cc1OC | ΔTm (CREB-binding protein [2]): -0.1 °C; ΔTm [3]: -1.3 °C |
| 92 | COC(=O)c1ccc(C(C)=O)cc1 | – |
| 56 | CC(=O)c1ccc(CC#N)s1 | – |
| 96 | CNC(=O)c1ccc(C(F)(F)F)nc1 | – |
| 31 | CC(=O)c1cn(C)c2ccccc12 | ΔTm (CREB-binding protein [2]): 2.9 °C; ΔTm [3]: 2.6 °C |
| 102 | Cc1nnc2ccc(N3CCOCC3)nn12 | – |
| 94 | O=C(O)[C@@H]1CS[C@H](c2ccc(F)cc2)N1 | – |
| 0.1 | CNC(=O)c1cc(Br)c[nH]1 | ΔTm (CREB-binding protein [2]): 7.3 °C; ΔTm [3]: 7 °C; IC50 (CREB-binding protein [4]): 40 µM; Kd (CREB-binding protein [5]): 4 µM |
| 74 | CC(=O)Nc1ccc(SCC#N)cc1 | – |
| 93 | CC(=O)c1ccc(O)c2[nH]c(=O)ccc12 | – |
| 100 | CS(=O)(=O)NCc1ccc2c(c1)OCO2 | – |
| 79 | CCn1cnc2ccc(C(=O)OC)cc21 | – |
| 37 | COc1cc(C(C)=O)ccc1N | ΔTm (CREB-binding protein [2]): 2.4 °C; ΔTm [3]: 2.6 °C |
| 92 | Cc1nc2ccc(NS(C)(=O)=O)cc2o1 | – |
| 98 | O=c1[nH]c(=O)n([C@H]2C[C@H](O)[C@H](CO)O2)cc1F | – |
| 100 | Cn1ncc2c1CCCC2=O | – |
